Test [1] relates to Cerebellar granule neurone. The test can be described thus: Influx of calcium in Cerebellar Granule Cells of rat after 10 min of incubation with compound. Format: functional. In outline: (§1)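 Cerebellar granule cells preincubated 15 min with 50 μM azetidine, then 10 min without (basal) or with 10 μM glutamate or 10 μM aspartate; 45Ca2+ influx measured. Percent stimulation relative to agonist alone (100%) after subtracting respective basal values; means ± SEM of four experiments.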

The species entered for test [2] is Rattus norvegicus. The test can be described thus: Effect on fractional [3H]GABA release from rat forebrain neurons in culture in the presence of 100 uM CGS 19755.
The species named for test [3] is Rattus norvegicus. The test can be described thus: Effect on fractional [3H]GABA release from rat forebrain neurons in culture. Format: functional. In outline:
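Embryonic rat forebrain neurons cultured 8–9 days, loaded with 1 μCi/mL [3H]GABA 60–90 min at 37 °C, washed eight times at 5 min intervals in Mg2+-free HEPES saline, then agonist added; CGS 19755 (100 μM) where used added 5 min before. Evoked efflux minus basal, as fraction of remaining cell tritium (SDS-solubilized); 4–6 wells.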

Test [4] has as its system Cerebellar granule neurone. Put plainly: Stimulation caused by Glutamate in Cerebellar Granule Cells over basal stimulation. Format: functional, Rattus norvegicus. An outline of the steps: as §1
Test [5] concerns Cerebellar granule neurone. The test can be described thus: Influx of calcium in Cerebellar Granule Cells of rat after 10 min of incubation with compound and 10 uM glutamate. Format: functional. An outline of the steps: as §1
For test [6], the system named is Cerebellar granule neurone. Put plainly: Stimulation caused by aspartate in Cerebellar Granule Cells over basal stimulation. It counts as functional, Rattus norvegicus. In outline:
as §1

In test [7] the test system is Cerebellar granule neurone. Put plainly: Influx of calcium in Cerebellar Granule Cells of rat after 10 min of incubation with compound and 10 uM aspartate. Format: functional. An outline of the steps: as §1
The subject of test [8] is Cerebellar granule neurone. Put plainly: Ability to induce calcium uptake in cerebellar granule cells was determined at 50 uM concentration in presence of 1 uM glutamate (control= 39+/-3.8). Format: functional, Rattus norvegicus. An outline of the steps: (§2)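 Rat cerebellar granule cells (8-day-old rats), cultured 8–9 days; HEPES saline pH 7.35 with 1.3 mM CaCl2, 45CaCl2 tracer 10 min, then azetidine 50 μM 15 min at 37 °C, then agonist 10 min. Kainate/quisqualate media held 1 mM MgCl2 and 10 μM CPP. Choline/EGTA wash stop; 45Ca uptake per mg protein.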

Test [9] relates to Cerebellar granule neurone. The test can be described thus: Ability to induce calcium uptake in cerebellar granule cells was determined at 50 uM concentration in presence of 50 uM NMDA (control = 91+/-6.5). It counts as functional, Rattus norvegicus. An outline of the steps: as §2
Test [10] relates to Cerebellar granule neurone. Put plainly: Ability to induce calcium uptake in cerebellar granule cells was determined at 50 uM concentration (control= 16+/-1.5). It counts as functional, Rattus norvegicus. In outline: as §2
Test [11] relates to Cerebellar granule neurone. The test can be described thus: Ability to induce calcium uptake in cerebellar granule cells was determined at 50 uM concentration in presence of 100 uM quisqualate (control=15+/-1.2). Format: functional, Rattus norvegicus. In outline: as §2
For test [12], the system named is Cerebellar granule neurone. Put plainly: Stimulation caused by Aspartate in Cerebellar Granule Cells at 50 uM concentration in presence of 100 uM quisqualate. It counts as functional, Rattus norvegicus. An outline of the steps:
as §2

Test [13] deals with Cerebellar granule neurone. The test can be described thus: Stimulation caused by Aspartate in Cerebellar Granule Cells at 50 uM concentration in presence of 100 uM kainate. It counts as functional, Rattus norvegicus. An outline of the steps:
as §2

Test [14] deals with Cerebellar granule neurone. Put plainly: Stimulation caused by Aspartate in Cerebellar Granule Cells at 50 uM concentration in presence of 10 uM aspartate.
Test [15] has as its system Cerebellar granule neurone. Put plainly: Stimulation caused by Aspartate in Cerebellar Granule Cells at 50 uM concentration in presence of 50 uM NMDA. Format: functional, Rattus norvegicus. An outline of the steps: as §2
Test [16] relates to Cerebellar granule neurone. The test can be described thus: Stimulation caused by Aspartate in Cerebellar Granule Cells at 50 uM concentration in presence of 1 uM glutamate. Format: functional, Rattus norvegicus. An outline of the steps:
as §2

Test [17] deals with Cerebellar granule neurone. The test can be described thus: Stimulation caused by Aspartate in Cerebellar Granule Cells at 50 uM concentration. It counts as functional, Rattus norvegicus. In outline:
as §2

The test system of test [18] is Cerebellar granule neurone. The test can be described thus: Ability to induce calcium uptake in cerebellar granule cells was determined at 50 uM concentration in presence of 10 uM CPP (control= 5.4+/-0.3). It counts as functional, Rattus norvegicus. In outline:
as §2

In test [19] the test system is Cerebellar granule neurone. The test can be described thus: Ability to induce calcium uptake in cerebellar granule cells was determined at 50 uM concentration in presence of 100 uM kainate (control = 56+/-3.7). Format: functional, Rattus norvegicus. In outline:
as §2

The test system of test [20] is Cerebellar granule neurone. Put plainly: Ability to induce calcium uptake in cerebellar granule cells was determined at 50 uM concentration in presence of 10 uM aspartate (control = 43+/-2.9).
Test [21] relates to Cerebellar granule neurone. The test can be described thus: Stimulation caused by Aspartate in Cerebellar Granule Cells at 50 uM concentration in presence of 10 uM CPP. It counts as functional, Rattus norvegicus. In outline:
as §2

Values joined by “and” are separate entries in the source; they are usually repeats but may differ in a detail not shown here. Equal values may be shown once.

As for `CC(=O)N1[C@@H](C(=O)O)C[C@H]1C(=O)O`, the Influx in test [1] is 16 nM/mg.

Regarding `C=C(C)[C@H]1CN[C@H](C(=O)O)[C@H]1CC(=O)O` [KAINIC ACID], the Release in the test filed under Rattus norvegicus [2] turned out to be 2.63%; in the test listed under Rattus norvegicus [3], 2.65%.

On to `COC(=O)[C@@H]1C[C@@H](C(=O)OC(C)(C)C)N1`, for which the Influx in test [1] is 15 nM/mg; in [5] it was 52 nM/mg. This compound displayed a Stimulation in test [4] of 105%.

For `O=C(O)[C@@H]1CCN1`, in [6], the Stimulation is on record as 105%. The Influx in test [1] stood at 16 nM/mg; in test [7], 44.5 nM/mg.

With `CCCCCCN1[C@@H](C(=O)O)C[C@H]1C(=O)O`, the Influx in test [1] came to 16 nM/mg.

Take `CN[C@H](CC(=O)O)C(=O)O` [N-METHYL-D-ASPARTIC ACID (NMDA)]: the results for the Release in the test filed under Rattus norvegicus [2] and in the test listed under Rattus norvegicus [3] were 0.09% and 0.73%, respectively.

With `COC(=O)[C@@H]1C[C@H](C(=O)OC)N1`, the Influx in test [1] came out at 19 nM/mg.

Take `COC(=O)[C@H]1C[C@@H](C(=O)OC(C)(C)C)N1`: the Stimulation in [6] is listed as 107%; in test [4] it was 111%. The results for the Influx in test [1], in test [7] and in test [5] were 14 nM/mg, 43 nM/mg and 54 nM/mg, respectively.

Consider `O=C(O)[C@H]1C[C@@H](C(=O)O)N1Cc1ccccc1`, for which the Influx in test [1] was found to be 15 nM/mg.

As to `CC(C)(C)OC(=O)[C@H]1C[C@@H](C(=O)O)N1`, the results for the Stimulation in [6] and in test [4] were 136% and 144%, respectively. The Influx in [1] was 15 nM/mg; in test [7], 52 nM/mg; in test [5] it was 67 nM/mg.

Regarding `O=C(O)[C@@H]1C[C@H](C(=O)O)N1`, the Influx is 85 nM/mg in [8]; 136 nM/mg in test [9]; 23 nM/mg in test [10]; 15 nM/mg in test [11]; 25 nM/mg and 21 nM/mg in [1]; 68 nM/mg in test [7]. Also, the Influx in [18] stood at 4.9 nM/mg; in test [19], 52 nM/mg; in [20], 75 nM/mg; in [5], 92 nM/mg. For the same compound, the Stimulation came out at 100% in [12]; 175% in [6]; 93% in test [13]; 193% in [14]; 151% in [15]; 268% in [16]. Besides, the values for the Stimulation in test [17], in test [4] and in [21] were 144%, 186% and 91%, respectively. The Release was -0.08% in the test listed under Rattus norvegicus [2] and 1.04% in the test filed under Rattus norvegicus [3].

Turning to `COC(=O)[C@H]1C[C@@H](C(=O)O)N1`, in test [1], the Influx is 18 nM/mg.

Take `NC(=O)[C@@H]1C[C@H](C(=O)O)N1`: the Influx in test [1] was found to be 20 nM/mg.

For the compound `CC(C)(C)OC(=O)[C@@H]1C[C@@H](C(=O)O)N1`, the Influx is 16 nM/mg in test [1] and 51 nM/mg in test [5]. In test [4], the Stimulation was 97%.

As to `NC(=O)[C@@H]1C[C@H](C(N)=O)N1`, the Influx in test [1] turned out to be 15 nM/mg.

As for `O=C(O)[C@@H]1C[C@@H](C(=O)O)N1`, the Influx in test [1] was determined as 14 nM/mg; in test [5], 52 nM/mg. Moreover, the Stimulation in [4] turned out to be 106%.

For the compound `O=C(O)[C@H]1C[C@@H](CO)N1`, the Influx in [1] is 19 nM/mg; in test [7] it was 58 nM/mg.

For the origin of these results see ChEMBL document CHEMBL1124784, “Synthesis and bioactivity of a new class of rigid glutamate analogues. Modulators of the N-methyl-D-aspartate receptor” (1990).
